SIAE primary: human SIAE inhibition, primary screen | Q9HAT2 | AID 1053197 | SIAE FP-Rh probe binding, fluorescence polarization | inhibition, % at 9.66 µM | 0.69% of 370,000 active;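 active means inhibition above a cutoff: mean of compounds within the control limits plus 3 SD of those, cut at about 17% in these data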;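 further: 0% = plate median of compound wells and 100% = probe without SIAE protein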
PAD4 inh: inhibitors of human PAD4 | Q9UM07 | recombinant PAD4, RCA probe fluorescence polarization | inhibition, % at 6.36 µM | 0.41% of 330,000 active | AID 485272;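 active means percent inhibition above a cutoff equal to the mean of all tested compounds plus 3 SD, cut at about 15% in these data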;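 further: 0% = PAD4 with RCA probe and DMSO and 100% = probe without PAD4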
Target sequence (Q9UM07 whole entry, looked up): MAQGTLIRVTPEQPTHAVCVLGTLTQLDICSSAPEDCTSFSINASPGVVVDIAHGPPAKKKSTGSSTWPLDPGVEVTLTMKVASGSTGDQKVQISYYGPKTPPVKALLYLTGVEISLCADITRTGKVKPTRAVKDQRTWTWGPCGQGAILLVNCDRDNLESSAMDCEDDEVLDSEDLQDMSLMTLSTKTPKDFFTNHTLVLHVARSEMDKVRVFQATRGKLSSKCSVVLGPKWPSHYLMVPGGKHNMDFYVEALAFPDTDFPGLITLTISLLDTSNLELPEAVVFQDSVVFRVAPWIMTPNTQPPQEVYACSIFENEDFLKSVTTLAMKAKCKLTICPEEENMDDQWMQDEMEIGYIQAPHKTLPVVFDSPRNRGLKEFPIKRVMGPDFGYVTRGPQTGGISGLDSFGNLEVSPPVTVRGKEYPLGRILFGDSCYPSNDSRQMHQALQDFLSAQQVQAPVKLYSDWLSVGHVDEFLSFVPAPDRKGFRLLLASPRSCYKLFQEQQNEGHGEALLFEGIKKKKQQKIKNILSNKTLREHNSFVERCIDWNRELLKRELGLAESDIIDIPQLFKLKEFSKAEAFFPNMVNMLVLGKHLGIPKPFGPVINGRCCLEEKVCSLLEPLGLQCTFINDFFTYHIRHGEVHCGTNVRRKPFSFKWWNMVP
RBBP9 inhibitor: blocks human serine hydrolase RBBP9. O75884. recombinant RBBP9, FP-Rh probe fluorescence polarization. inhibition, % at 7.94 µM. 0.2% of 220,000 active. AID 1515;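 active means inhibition above the campaign mean of all tested compounds plus 3 SD, cut at about 14% in these data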;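 further: plate controls were DMSO wells with RBBP9 for no effect and wells lacking RBBP9 protein for full effect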
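System: RBBP9 protein / Quantity: 2.5 µM RBBP9 dispensing solution, before mixing / Also added: Serine-hydrolase probe FP-Rh, 375 nM pre-mixing / Dosing: 7.94 µM single dose, 0.794% DMSO / Timing: enzyme-compound preincubation 30 min, then probe labeling 45 min, 25 °C / Signal: FP readout at 525/598 nm / Controls: DMSO-treated enzyme wells and wells lacking RBBP9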
PRMT1 FP inh: blocks human protein arginine methyltransferase 1; Q99873; recombinant PRMT1, activity-based probe fluorescence polarization; inhibition, % at 2.79 µM; 1.3% of 370,000 active; AID 652257;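 active means inhibition above about 21% made by adding two undisclosed values, limit read from the data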
GSTO1 counter: GSTO1 inhibition, counter-screen for RBBP9 inhibitors. recombinant GSTO1, activity-based probe fluorescence polarization. inhibition, % at 5.96 µM. 1.1% of 300,000 active. AID 1974;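 active means inhibition above the campaign mean inhibition plus 3 SD, cut at about 35% in these data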;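 further: 0% = GSTO1-1 with DMSO and 100% = wells lacking GSTO1-1 enzyme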
PAD4 FP conf: confirmation of human PAD4 inhibitors | 28% of 1,200 active | inhibition, % at 6.36 µM | recombinant PAD4, RCA probe fluorescence polarization | AID 488796 | shares compounds with PAD4 inh;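 active means mean inhibition across replicates above the hit cutoff set by the earlier primary screen, cut at about 15% in these data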;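 further: inhibitors block active-site labeling by the probe so polarization falls; 0% = PAD4 with probe and DMSO and 100% = probe without PAD4 enzyme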
Active calls of the source: *; . = no result given. An excerpt weighted towards active compounds, which were near 2.7% of everything screened.

SMILES | SIAE primary | PAD4 inh | RBBP9 inhibitor | PRMT1 FP inh | GSTO1 counter | PAD4 FP conf
FC(F)Oc1ccc(-c2csc(NNC3=NCCCCC3)n2)cc1 | 6.8 | 19.5* | -3.0 | 38.4* | 14.7 | 4.5
COCCn1c(=S)[nH]c2cc(OC)c(OC)cc2c1=O | 1.7 | 42.8* | -11.1 | -3.0 | -0.9 | -2.6
O=C(Cn1sc2ccccc2c1=O)NC12CC3CC(CC(C3)C1)C2 | . | 16.4* | -11.2 | . | 1.6 | 29.8*
O=C(NCCN1CCOCC1)c1cc(-c2ccccc2)nc2ccccc12 | -2.7 | . | . | -1.6 | . | .
Cc1nc2ccccc2n1Cc1ccc(Br)cc1 | -12.3 | 3.7 | . | 1.1 | 6.3 | .
COc1ccc(CN2CCC(C(N)=O)CC2)cc1OCc1ccccc1 | -3.1 | -3.6 | . | 5.3 | 1.7 | .
Cc1[nH]n(-c2ccccc2)c(=O)c1C(c1ccccc1[N+](=O)[O-])C(C#N)C#N (centres undefined) | 13.8 | 22.3* | . | 5.6 | 7.7 | 2.3
O=c1c2ccccc2sn1-c1ccc(F)cc1 | 2.5 | 41.6* | . | 84.4* | . | 28.9*
O=S(=O)(NCc1ccccc1)c1ccc(Cl)cc1 | 1.2 | -1.0 | -0.6 | -2.5 | 4.9 | .
O=C(Nc1ccc(Cl)cc1)Nc1ccccc1Sc1ncc([N+](=O)[O-])s1 | 7.0 | 21.9* | 0.2 | 49.6* | -20.0 | 14.2
O=C1C(C=Nc2ccccc2O)=C(O)c2ccccc21 | -2.1 | -7.7 | -15.3 | 2.6 | 6.2 | .
O=S(=O)(NCc1cccnc1)c1cccn1-c1ncc(C(F)(F)F)cc1Cl | 3.2 | -2.1 | -5.0 | 0.1 | 3.8 | .
Cc1ccc(/C=N/Nc2nncn2N)cc1 | 2.5 | 46.4* | . | 0.9 | 16.3 | 1.4
COc1ccc(/C=C/C(=O)N(C)C2CCS(=O)(=O)C2)cc1OC (centres undefined) | 1.1 | 15.4* | -4.2 | -0.4 | -3.4 | -5.1
Brc1csc(/C=N/Nc2nc3ccccc3s2)c1 | 15.4 | -2.8 | 7.9 | 2.8 | -19.2 | .
Cc1sc(NC(=O)CSC2=NCCS2)nc1-c1ccccc1 | -9.1 | 19.2* | -5.8 | 4.1 | 0.4 | 17.3*
CCOC(=S)SCC(=O)Nc1nc(-c2ccc(Br)cc2)cs1 | -20.0 | 14.6 | -20.9 | 10.7 | -6.5 | .
CCN1CC2=C(OC(N)=C(C#N)C2c2ccccc2)/C(=C\c2ccccc2)C1 (centres undefined) | 3.3 | 23.7* | -9.0 | 4.5 | 0.4 | 18.8*
C=C(C)c1cccc(C(C)(C)NC(=O)NCC2CCCO2)c1 (centres undefined) | -0.4 | -4.7 | -1.7 | 0.7 | -10.2 | .
COc1ccccc1C(=O)C1CCCN(Cc2cccc3nccnc23)C1 (centres undefined) | 1.1 | -0.6 | -10.0 | 2.5 | -5.2 | .
CCCCc1ccc(-c2c(C#N)c(N)nc3c2CCCC3)s1 | 2.1 | 36.0* | 2.7 | -3.8 | 5.3 | 1.1
COc1ccccc1C(=O)Nc1nc(-c2ccc(S(=O)(=O)N3CCOCC3)cc2)cs1 | -29.9 | 39.8* | -25.6 | 3.2 | -31.9 | 41.0*
COC(=O)CN1C(=O)N/C(=C/c2ccc(C)o2)C1=O | 2.9 | 16.4* | -2.6 | 55.8* | 12.9 | 2.3
O=C(C=Cc1ccccc1Cl)c1ccccc1 | -6.3 | . | . | 1.4 | . | .
Cc1ccc2c(c1)sc(-c1ccc(N(C)C)cc1)[n+]2C | 0.1 | 19.0* | . | 18.1 | 2.5 | -1.8
SMILES | SIAE primary | PAD4 inh | RBBP9 inhibitor | PRMT1 FP inh | GSTO1 counter | PAD4 FP conf
Cc1ccc(NC(=O)NNC(=O)C2CCN(Cc3ccc(F)cc3Cl)CC2)cc1 | 2.4 | 2.0 | -9.4 | -1.8 | 0.7 | .
CCn1cc([N+](=O)[O-])c(C(=O)N2N=C(c3ccc(Cl)c(Cl)c3)CC2c2ccccc2O)n1 (centres undefined) | -37.2 | -13.6 | -15.6 | 2.1 | -24.9 | .
Cc1ccc(C(=O)NCC(=O)OCC(=O)NC2CCS(=O)(=O)C2)cc1C (centres undefined) | -1.4 | 34.6* | -8.8 | 2.6 | -0.1 | 4.4
COC(=O)c1ccc(C(=O)OC)c(NC(=O)COC(=O)CCOc2ccc(C)cc2)c1 | -0.8 | -1.0 | . | -3.6 | 11.0 | .
CCOC(=S)SCC(=O)Nc1nc(-c2ccccc2)cs1 | -12.9 | 25.0* | -10.0 | 26.1* | 3.0 | 24.6*
Nn1cnnc1N/N=C/c1ccc(F)cc1 | 3.6 | 40.7* | . | 0.5 | 18.3 | 2.7
CCCC(=O)N(Cc1cc(=O)[nH]c2ccccc12)c1ccc(C)cc1 | -0.6 | 22.8* | . | 6.8 | -15.1 | 26.8*
CCN(C(=O)COC(=O)CNC(=O)c1ccccc1C)C1=CCCCC1 | 4.2 | 0.5 | . | 3.5 | . | .
COc1cc(C(=O)OCC(C)=O)ccc1OCc1c(C)noc1C | 4.0 | . | 1.4 | -0.3 | . | .
CCCCn1[nH]c(-c2ccccc2)cc1=O | 8.9 | 44.5* | -8.0 | 0.5 | 57.3* | -5.1
O=C(O)c1ccc(N/N=C/c2ccc(-c3ccc(Br)cc3)o2)cc1 | 2.8 | -1.6 | . | 8.0 | 17.7 | .
Cc1cc(N(C)NC(=S)Nc2ccccc2)nc(C)n1 | 0.0 | 52.0* | -8.0 | -3.5 | 0.0 | 10.6
CC(C)/C=N/NC(=O)c1cccc(N2CCCC2=O)c1 | 3.5 | -2.8 | -0.6 | 0.0 | -1.9 | .
CC(C)C(NS(=O)(=O)c1cccc2nsnc12)C(=O)N1CCCCC1 (centres undefined) | 5.4 | -2.6 | . | 1.1 | 2.7 | .
COc1ccccc1NC(=O)COC(=O)c1cc2ccccc2cc1O | 0.7 | -0.6 | . | 0.6 | . | .
COc1ccc(/C=N/Nc2nnc(C)n2N)cc1OC | 1.3 | 25.4* | -7.7 | -1.5 | 34.1 | 5.2
CCc1ccc(C(=O)/C=C2\Sc3ccccc3NC2=O)cc1 | 5.6 | 37.1* | -6.1 | 14.2 | 0.3 | 41.6*
O=S(=O)(CCSc1nc2ccccc2s1)c1nc2ccccc2s1 | 0.9 | 49.5* | -2.9 | 10.3 | -6.8 | 40.9*
CC(OC(=O)/C=C/c1cccc(C(F)(F)F)c1)C(=O)NC1CCCCC1C (centres undefined) | -4.8 | -3.8 | . | -2.8 | -1.5 | .
Cc1cc(=O)oc2cc(OCCSc3nnc(-c4ccccc4)o3)ccc12 | -6.3 | -1.4 | 1.0 | 3.3 | 15.2 | .
O=C1CC(N2CCN(c3ccc(F)cc3)CC2)C(=O)N1c1ccc(F)cc1 (centres undefined) | -1.5 | -0.8 | . | 0.4 | 0.7 | .
CC(=O)c1ccc(NC(=S)Nc2ccc(N3CCOCC3)cc2)cc1 | 14.8 | 19.6* | 1.8 | 12.9 | 24.0 | 1.6
NC(N)=NS(=O)(=O)c1ccc(N=C2C(=O)Nc3ccccc32)cc1 | -1.8 | 4.0 | -10.2 | -2.4 | 1.5 | .
CCOc1ccccc1N1CCN(S(=O)(=O)c2ccc(F)c(F)c2)CC1 | 1.1 | -0.9 | -4.0 | -3.7 | 0.3 | .
CC(=C/c1ccco1)/C=N/N1CCN(c2ccccc2)CC1 | -3.0 | 20.2* | 6.6 | 7.7 | 1.0 | -7.3
CC(=O)N1CC[n+]2c(-c3ccc(Cl)cc3Cl)csc21 | 2.1 | 16.1* | -8.4 | 57.0* | 3.9 | 5.2
O=C(COc1ccccc1F)N1CCN(S(=O)(=O)/C=C/c2ccccc2)CC1 | 1.5 | 55.9* | -3.0 | 1.0 | -1.1 | -0.2
CC(=O)N1CCc2cc(N=NC3=C(O)CCCC3=O)ccc21 | -7.8 | -4.6 | 1.8 | -1.3 | -1.1 | .

Compound activity as filed in PubChem.
